Experimental data as given in ChEMBL document CHEMBL1129609, “Synthesis and antiviral activity evaluation of some new aminoadamantane derivatives. 2” (1996).
≈ marks a conversion by molar mass, not a printed value.

Legend:
[1] = test system: Human immunodeficiency virus 2; experiment: Antiviral activity against HIV-2 virus infected CEM cell lines.; format: functional, CCRF-CEM
CCRF-CEM = experiment: Cytotoxicity against CEM cell lines.; format: functional; conditions: Homo sapiens
[2] = test system: Human immunodeficiency virus 1; experiment: Antiviral activity against HIV-1 virus infected CEM cell lines.; format: functional, CCRF-CEM
Human alphaherpesvirus 1 [3] = experiment: Antiviral activity against HSV-1 virus infected HEF cell lines.; format: functional
Method in brief: (§1)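 Human embryonic fibroblasts, from embryonic lung or embryonic skin-muscle, infected with the virus. Endpoint is the minimum inhibitory concentration that reduces virus-induced cytopathicity by 50%. Values are averages of at least two separate experiments.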

Human alphaherpesvirus 2 = experiment: Antiviral activity against HSV-2 virus infected HEF cell lines.; format: functional; method in brief: as §1
Human alphaherpesvirus 1 [4] = experiment: Antiviral activity against TK-HSV-1 virus infected HEF cell lines.; format: functional; method in brief: as §1
HEF = experiment: Effects on cell morphology of HEF cell lines.; format: functional; conditions: Homo sapiens
Method in brief: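 Human embryonic skin-muscle fibroblasts were examined under the microscope for changes in normal cell morphology. The value is the minimum concentration causing a microscopically detectable alteration, averaged from at least two separate experiments.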

Vaccinia virus = experiment: Antiviral activity against vaccinia virus infected HEF cell lines.; format: functional; conditions: Orthopoxvirus vaccinia; method in brief: as §1
Enterovirus C = experiment: Antiviral activity against polio 1 virus infected HeLa cell lines.; format: functional
Method in brief: (§2)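 Vero (African green monkey kidney), HeLa (human epithelial) or HEL (human embryonic lung) cell monolayers infected with the virus. Readout is the minimum inhibitory concentration that reduces virus-induced cytopathicity by 50%. Values are averages of at least two separate experiments.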

[5] = test system: Vesicular stomatitis virus; experiment: Antiviral activity against vesicular stomatitis virus infected HeLa cell lines.; format: functional; method in brief: as §2
Coxsackievirus B4 [6] = experiment: Antiviral activity against Coxsackie B4 virus infected HeLa cell lines.; format: functional; conditions: Enterovirus B; method in brief: as §2
Human betaherpesvirus 5 = experiment: Antiviral activity against HCMV virus infected HEL cell lines.; format: functional; method in brief: as §2
Human alphaherpesvirus 3 [7] = experiment: Antiviral activity against TK+VZV virus infected HEL cell lines.; format: functional; method in brief: as §2
Human alphaherpesvirus 3 [8] = experiment: Antiviral activity against TK-VZV virus infected HEL cell lines.; format: functional; method in brief: as §2
HEL = experiment: Inhibition of HEL cell proliferation.; format: functional; conditions: Homo sapiens
Method in brief: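 Human embryonic lung fibroblasts were used for the proliferation assay. The value is the concentration that reduces cell proliferation by 50%, averaged from at least two separate experiments.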

MDCK [9] = experiment: Antiviral activity tested against influenza A,H1N1 virus infected MDCK cell lines.; format: functional; conditions: Canis lupus familiaris
[10] = Antiviral activity against influenza A,H3N2 virus infected MDCK cell lines.; format: functional
Influenza B virus = experiment: Antiviral activity against influenza B virus infected MDCK cell lines.; format: functional
MDCK [11] = experiment: Antiviral activity of compound was tested against morphology virus infec+ted MDCK cell lines.; format: functional; conditions: Canis lupus familiaris
Semliki Forest virus = experiment: Antiviral activity against Semliki forest virus infected Vero cell lines.; format: functional; method in brief: as §2
Coxsackievirus B4 [12] = experiment: Antiviral activity against Coxsackie B4 virus infected vero cell lines.; format: functional; conditions: Enterovirus B; method in brief: as §2
Vero = experiment: Effects on cell morphology of Vero cell lines.; format: functional; conditions: Chlorocebus sabaeus
Method in brief: (§3)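 HeLa (human epithelial) or Vero (African green monkey kidney) cells were examined under the microscope for changes in normal morphology. The value is the minimum concentration causing a detectable alteration, averaged from at least two separate experiments.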

Human respirovirus 3 = experiment: Antiviral activity against parainfluenza 3 virus infected Vero cell lines.; format: functional; method in brief: as §2
[13] = test system: Mammalian orthoreovirus 1; experiment: Antiviral activity against Reo 1 virus infected vero cell lines.; format: functional; method in brief: as §2
Sindbis virus = experiment: Antiviral activity against sindbis virus infected Vero cell lines.; format: functional; method in brief: as §2
[14] = Antiviral activity against influenza A,H2N2 virus infected MDCK cell lines.; format: functional
HeLa = experiment: Effects on cell morphology of HeLa cell lines.; format: functional; conditions: Homo sapiens; method in brief: as §3
[15] = test system: Vesicular stomatitis virus; experiment: Antiviral activity against vesicular stomatitis virus infected HEF cell lines.; format: functional; method in brief: as §1

| SMILES | MIC50 [1] [µg/mL] | MIC50 (CCRF-CEM) [µg/mL] | MIC50 [2] [µg/mL] | MIC50 (Human alphaherpesvirus 1 [3]) [µg/mL] | MIC50 (Human alphaherpesvirus 2) [µg/mL] | MIC50 (Human alphaherpesvirus 1 [4]) [µg/mL] | MIC50 (HEF) [µg/mL] | MIC50 (Vaccinia virus) [µg/mL] | MIC50 (Enterovirus C) [µg/mL] | MIC50 [5] [µg/mL] | MIC50 (Coxsackievirus B4 [6]) [µg/mL] | MIC50 (Human betaherpesvirus 5) [µg/mL] | MIC50 (Human alphaherpesvirus 3 [7]) [µg/mL] | MIC50 (Human alphaherpesvirus 3 [8]) [µg/mL] | MIC50 (HEL) [µg/mL] | MIC50 (MDCK [9]) [µg/mL] | MIC50 [10] [µg/mL] | MIC50 (Influenza B virus) [µg/mL] | MIC50 (MDCK [11]) [µg/mL] | MIC50 (Semliki Forest virus) [µg/mL] | also measured |
| --- | --- | --- | --- | --- | --- | --- | --- | --- | --- | --- | --- | --- | --- | --- | --- | --- | --- | --- | --- | --- | --- |
| CCN1CCCCC12C1CC3CC(C1)CC2C3 (stereo unspecified) | > 200 | > 200 | 200 (≈ 857 µM) | > 200 | > 200 | > 200 | 100 (≈ 428 µM) | > 200 | > 400 | > 400 | > 400 | > 50 | > 50 | > 50 | > 50 | 4.4 (≈ 18.9 µM) | > 65 | > 80 | > 250 | > 400 | MIC50 (Coxsackievirus B4 [12]): > 400 µg/mL; MIC50 (Vero): > 400 µg/mL; MIC50 (Human respirovirus 3): > 400 µg/mL; MIC50 [13]: > 400 µg/mL; MIC50 (Sindbis virus): > 400 µg/mL; MIC50 [14]: 31 µg/mL (≈ 133 µM); MIC50 (HeLa): > 400 µg/mL; MIC50 [15]: > 200 µg/mL |
| CN1CCCCC12C1CC3CC(C1)CC2C3 (stereo unspecified) | > 200 | > 200 | 115 (≈ 524 µM) | > 200 | > 200 | > 200 | 100 (≈ 456 µM) | > 200 | > 400 | > 400 | > 400 | > 50 | > 50 | > 50 | > 50 | 6.2 (≈ 28.3 µM) | 45 (≈ 205 µM) | 60 (≈ 274 µM) | > 250 | > 400 | MIC50 (Coxsackievirus B4 [12]): > 400 µg/mL; MIC50 (Vero): > 400 µg/mL; MIC50 (Human respirovirus 3): > 400 µg/mL; MIC50 [13]: > 400 µg/mL; MIC50 (Sindbis virus): > 400 µg/mL; MIC50 [14]: 0.58 µg/mL (≈ 2.64 µM); MIC50 (HeLa): > 400 µg/mL; MIC50 [15]: > 200 µg/mL |
